Results published in PMC6779328 (Bioorganic & medicinal chemistry, 2019).
Converted amounts (≈) assume the structure as drawn.

How the values were obtained:
[1] = tested on: E.faecium HM-460; experiment: MIC, E.faecium HM-460; type: cell-based
[2] = tested on: E.faecium 28977; experiment: MIC, E.faecium 28977; type: cell-based
[3] = tested on: MSSA; experiment: MIC, MSSA; type: cell-based, S. aureus
[4] = tested on: MRSA-252; experiment: MIC, MRSA-252; type: cell-based, Staphylococcus aureus
[5] = tested on: B.subtilis NR-607; experiment: MIC, B.subtilis NR-607; type: cell-based
[6] = tested on: MRSA ATCC BAA-44; experiment: MIC by broth microdilution, MRSA BAA-44; type: cell-based, Staphylococcus aureus; conditions: MRSA BAA-44, compound alone
[7] = tested on: HeLa cells; experiment: HeLa growth inhibition; type: cell-based, human
[8] = tested on: MRSA ATCC BAA-44; experiment: Minimum re-sensitizing concentration; type: cell-based, Staphylococcus aureus; conditions: MRSA BAA-44, cefazolin
Procedure, shortened: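 MRSA ATCC BAA-44. The test compound was combined with cefazolin, and the minimum resensitizing concentration (MRC) was reported in μg/mL. MIC alone was determined by standard CLSI broth microdilution. MIC and MRC values were confirmed in triplicate. RMA activity was expressed as the ratio MIC/MRC.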

[9] = Staphylococcus aureus, ATCCBAA44|BAA44|MRSA

Compound	RMA activity (in words) [8]	also measured
1-((6-chloro-2-(6-chlorobenzo[d]thiazol-2-yl)-2,3,4,9-tetrahydro-1H-pyrido[3,4-b]indol-4-yl)methyl)guanidine hydrochloride [12g]	–	MIC [1]: 4 µg/mL; MIC [2]: 2 µg/mL; MIC [3]: 0.5 µg/mL; MIC [4]: 2 µg/mL; MIC [5]: 2 µg/mL; MIC [6]: 2 µg/mL; GI50 ([7]; 24 h): 14.1 µg/mL
6-Chloro-N-[3-(trifluoromethyl)phenyl]-1,3,4,9-tetrahydro-2H-pyrido[3,4-b]indole-2-carbothioamide [5c]	–	MIC [6]: 2 µg/mL
Nc1cc(Cl)c2nc(N3CCc4c([nH]c5ccc(Cl)cc45)C3)sc2c1 [4ad, 4-Chloro-2-(6-chloro-1,3,4,9-tetrahydro-2H-pyrido[3,4-b]indol-2-yl)-1,3-benzothiazol-6-amine]	good RMA activities	–
Cl.NCC(=O)Nc1cc(Cl)c2nc(N3CCc4c([nH]c5ccc(Cl)cc45)C3)sc2c1 [4ae, 2-amino-N-(4-chloro-2-(6-chloro-1,3,4,9-tetrahydro-2H-pyrido[3,4-b]indol-2-yl)benzo[d]thiazol-6-yl)acetamide hydrochloride]	–	antibacterial activity, MIC (in words) [6]: excellent MICs
FC(F)(F)c1cccc2sc(N3CCc4c([nH]c5ccc(Cl)cc45)C3)nc12 [4af, 6-Chloro-2-[4-(trifluoromethyl)-1,3-benzothiazol-2-yl]-2,3,4,9-tetrahydro-1H-pyrido[3,4-b]indole]	good RMA activities	GI50 worse than R^9-Cl analog 4w [7]: 3 fold
CNc1cc(C(F)(F)F)c2nc(N3CCc4c([nH]c5ccc(Cl)cc45)C3)sc2c1 [4ai, 2-(6-Chloro-1,3,4,9-tetrahydro-2H-pyrido[3,4-b]indol-2-yl)-N-methyl-4-(trifluoromethyl)-1,3-benzothiazol-6-amine]	good RMA activities	–
Cl.NCCNc1cc(C(F)(F)F)c2nc(N3CCc4c([nH]c5ccc(Cl)cc45)C3)sc2c1 [4aj, N1-(2-(6-chloro-1,3,4,9-tetrahydro-2H-pyrido[3,4-b]indol-2-yl)-4-(trifluoromethyl)benzo[d]thiazol-6-yl)ethane-1,2-diamine hydrochloride]	–	antibacterial activity, MIC (in words) [6]: excellent MICs
Clc1ccc2[nH]c3c(c2c1)CCN(c1nc2ccccc2s1)C3 [4b, 2-(1,3-Benzothiazol-2-yl)-6-chloro-2,3,4,9-tetrahydro-1H-pyrido[3,4-b]indole]	no RMA activity	–
Cc1ccc2nc(N3CCc4c([nH]c5ccc(Cl)cc45)C3)sc2c1 [4c, 6-Chloro-2-(6-methyl-1,3-benzothiazol-2-yl)-2,3,4,9-tetrahydro-1H-pyrido[3,4-b]indole]	no RMA activity	–
Clc1ccc2[nH]c3c(c2c1)CCN(c1nc2ncccc2s1)C3 [4d, 6-Chloro-2-([1,3]thiazolo[4,5-b]pyridin-2-yl)-2,3,4,9-tetrahydro-1H-pyrido[3,4-b]indole]	abolished	–
FC(F)(F)c1cnc2nc(N3CCc4c([nH]c5ccc(Cl)cc45)C3)sc2c1 [4e, 6-Chloro-2-[6-(trifluoromethyl)[1,3]thiazolo[4,5-b]pyridin-2-yl]-2,3,4,9-tetrahydro-1H-pyrido[3,4-b]indole]	abolished	–
CCOC(=O)C1c2[nH]c3ccc(Cl)cc3c2CCN1c1nc2ccc(Cl)cc2s1 (stereo not shown) [4l, Ethyl 6-chloro-2-(6-chloro-1,3-benzothiazol-2-yl)-2,3,4,9-tetrahydro-1H-pyrido[3,4-b]indole-1-carboxylate]	abolished	–
COC(=O)C1Cc2c([nH]c3ccc(Cl)cc23)CN1c1nc2ccc(Cl)cc2s1 (stereo not shown) [4m, Methyl 6-chloro-2-(6-chloro-1,3-benzothiazol-2-yl)-2,3,4,9-tetrahydro-1H-pyrido[3,4-b]indole-3-carboxylate]	abolished	MIC [6]: >64 µg/mL
CCn1c2c(c3cc(Cl)ccc31)CCN(c1nc3ccc(Cl)cc3s1)C2 [4o, 6-Chloro-2-(6-chloro-1,3-benzothiazol-2-yl)-9-ethyl-2,3,4,9-tetrahydro-1H-pyrido[3,4-b]indole]	abolished	–
Clc1ccc2[nH]c3c(c2c1)CCN(c1nc2ccc(Br)cc2s1)C3 [4p, 2-(6-Bromo-1,3-benzothiazol-2-yl)-6-chloro-2,3,4,9-tetrahydro-1H-pyrido[3,4-b]indole]	retained the RMA activity	–
FC(F)(F)Oc1ccc2nc(N3CCc4c([nH]c5ccc(Cl)cc45)C3)sc2c1 [4t, 6-Chloro-2-[6-(trifluoromethoxy)-1,3-benzothiazol-2-yl]-2,3,4,9-tetrahydro-1H-pyrido[3,4-b]indole]	lost the RMA activity completely	–
Clc1ccc2[nH]c3c(c2c1)CCN(c1nc2cccc(Cl)c2s1)C3 [4u, 6-Chloro-2-(7-chloro-1,3-benzothiazol-2-yl)-2,3,4,9-tetrahydro-1H-pyrido[3,4-b]indole]	reduced RMA activity	–
Clc1ccc2sc(N3CCc4c([nH]c5ccc(Cl)cc45)C3)nc2c1 [4v, 6-Chloro-2-(5-chloro-1,3-benzothiazol-2-yl)-2,3,4,9-tetrahydro-1H-pyrido[3,4-b]indole]	no RMA activity	–
Clc1ccc2[nH]c3c(c2c1)CCN(c1nc2c(Cl)cccc2s1)C3 [4w, 6-Chloro-2-(4-chloro-1,3-benzothiazol-2-yl)-2,3,4,9-tetrahydro-1H-pyrido[3,4-b]indole]	maintained similar RMA activity	–
Clc1cc(Cl)c2nc(N3CCc4c([nH]c5ccc(Cl)cc45)C3)sc2c1 [4x, 6-Chloro-2-(4,6-dichloro-1,3-benzothiazol-2-yl)-2,3,4,9-tetrahydro-1H-pyrido[3,4-b]indole]	–	antibacterial activity, MIC (in words) [6]: excellent MICs
Clc1ccc2[nH]c3c(c2c1)CCN(c1nc2c(Cl)c(Cl)c(Cl)cc2s1)C3 [4y, 6-Chloro-2-(4,5,6-trichloro-1,3-benzothiazol-2-yl)-2,3,4,9-tetrahydro-1H-pyrido[3,4-b]indole]	–	antibacterial activity, MIC (in words) [6]: excellent MICs
Cc1nnc(SCC2=C(C(=O)O)N3C(=O)[C@@H](NC(=O)Cn4cnnn4)[C@H]3SC2)s1 [Cefazolin, reference compound]	–	MIC [6, 9]: 256 µg/mL (≈ 563 µM)
CO/N=C(\C(=O)N[C@@H]1C(=O)N2C(C(=O)O)=C(COC(N)=O)CS[C@H]12)c1ccco1 [Cefuroxime, reference compound]	–	MIC [6]: 256 µg/mL (≈ 603 µM); MIC [6, 9]: 128 µg/mL (≈ 302 µM)
O=C(O)C1CN(c2nc3ccc(Cl)cc3s2)Cc2[nH]c3ccc(Cl)cc3c21 (stereo not shown) [compound 8, 6-Chloro-2-(6-chlorobenzo[d]thiazol-2-yl)-2,3,4,9-tetrahydro-1H-pyrido[3,4-b]indole-4-carboxylic acid]	significantly decreased or abolished	–
CN(C)C(=O)C1CN(c2nc3ccc(Cl)cc3s2)Cc2[nH]c3ccc(Cl)cc3c21 (stereo not shown) [compound 9, 6-Chloro-2-(6-chlorobenzo[d]thiazol-2-yl)-N,N-dimethyl-2,3,4,9-tetrahydro-1H-pyrido[3,4-b]indole-4-carboxamide]	significantly decreased or abolished	–
